In ChEMBL document CHEMBL4813967, “Tackling resistance in chronic myeloid leukemia: Novel cell death modulators with improved efficacy” (Eur J Med Chem, 2021):
The source made the active and inactive calls. No cut-off for these calls is given here.

Legend:
K562 [1] = experiment: Induction of cell sensitization to imatinib in imatinib-resistant human K562 cells assessed as cell death at 10 uM incubated for 72 hrs in presence of 1 uM imatinib by PI staining based flow cytometry (reference value: 19%); type: functional
K562 [2] = experiment: Induction of cell sensitization to imatinib in imatinib-resistant human K562 cells assessed as cell death at 5 uM incubated for 72 hrs in presence of 1 uM imatinib by PI staining based flow cytometry (reference value: 19%); type: functional
[3] = biological target: T1, Peroxisome proliferator-activated receptor gamma (Homo sapiens, UniProt P37231); experiment: Agonist activity at Gal4-fused human PPARgamma transfected in African green monkey COS7 cells co-transfected with pGal5-TK-pGL3 and pRenilla-CMV assessed as receptor transactivation at 10 uM incubated for 39 hrs by dual luciferase reporter gene assay relative to piaglitazone; type: cell-based; conditions: COS-7, human, read-out: max activation
T1 sequence (P37231 whole entry): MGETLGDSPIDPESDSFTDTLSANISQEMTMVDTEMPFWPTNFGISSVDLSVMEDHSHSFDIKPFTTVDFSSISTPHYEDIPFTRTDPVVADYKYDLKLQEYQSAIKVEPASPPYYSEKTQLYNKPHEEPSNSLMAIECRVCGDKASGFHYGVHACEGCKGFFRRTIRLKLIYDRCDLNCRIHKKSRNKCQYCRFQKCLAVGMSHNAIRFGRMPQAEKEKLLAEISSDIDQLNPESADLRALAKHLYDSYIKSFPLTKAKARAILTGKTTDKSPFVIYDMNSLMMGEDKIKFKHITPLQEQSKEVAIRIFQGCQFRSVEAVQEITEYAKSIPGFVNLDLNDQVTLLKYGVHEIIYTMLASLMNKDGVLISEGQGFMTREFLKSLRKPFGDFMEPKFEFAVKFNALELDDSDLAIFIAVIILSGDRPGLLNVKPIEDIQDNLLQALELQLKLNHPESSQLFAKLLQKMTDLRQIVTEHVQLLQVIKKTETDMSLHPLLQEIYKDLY
In short: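 COS-7 cells (10^4/well, triplicates) grown 24 h, then transiently transfected with pGal5-TK-pGL3 (90 ng), pGal4-hPPARγDEF (9 ng) and pRenilla-CMV (3 ng). Compound added 7 h later, incubation 39 h. Cells lysed by freezing at -80 °C overnight plus lysis buffer. Firefly luciferase normalised to Renilla. Activity at 10 µM expressed relative to pioglitazone at 10 µM (100%). Mean ± SD of ≥3 experiments.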

K562 [4] = experiment: Induction of cell sensitization to imatinib in imatinib-resistant human K562 cells assessed as cell death at 1.75 uM incubated for 72 hrs in presence of 1 uM imatinib by PI staining based flow cytometry (reference value: 19%); type: functional
K562 [5] = experiment: Induction of cell sensitization to imatinib in imatinib-resistant human K562 cells assessed as cell death at >10 uM incubated for 72 hrs in presence of 1 uM imatinib by PI staining based flow cytometry; type: functional; conditions: dose microM >10, time 72.0 hrs
In short: (§1)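 K562-resistant cells, a doxorubicin-resistant K562 subclone (KD225), grown in RPMI 1640 with 10% FCS. Seeded 2×10^5/well and exposed 72 h to compound alone or with 1 µM imatinib. PI/Triton X-100 staining 2 h at 4 °C; flow cytometry scoring sub-G1 nuclei as dead cells. DMSO vehicle (≤0.1%) controls. Mean ± SEM of ≥3 experiments.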

[6] = Cytotoxicity against human HS5 cells assessed as cell death at 5 uM incubated for 72 hrs by PI staining based flow cytometry; conditions: hs5, 72 h
In short: (§2)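 HS-5 stromal cells in DMEM with 10% FCS, 5% CO2, 37 °C. Seeded 0.5×10^5/well, given compound (5 µM) alone or with imatinib, and incubated 72 h. Cells stained with PI/Triton X-100 for 2 h at 4 °C. Dead cells counted by flow cytometry as sub-G1 nuclei. DMSO vehicle control included.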

COS-7 [7] = experiment: Cytotoxicity against African green monkey COS7 cells assessed as cell viability at 10 uM incubated for 72 hrs by MTT assay; type: cell-based; conditions: chlorocebus aethiops, cos-7, 72 h
In short: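 COS-7 cells in DMEM with 10% FCS and L-glutamine, no antibiotics or phenol red. Seeded 2×10^3/well in triplicate, grown 24 h, then compound added at 10 µM final and incubated 72 h. Modified MTT (tetrazolium) metabolic-activity readout by absorbance. DMSO control set to 100%; DMSO ≤0.1%. Mean + SD of ≥3 experiments, triplicate determinations.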

[8] = Modulation of STAT5 expression in imatinib-resistant human K562 cells assessed as STAT5 level at 5 uM measured after 6 hrs by Jess Simple Western immunoassay (reference value: 100%); type: functional
In short: (§3)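 K562-resistant (doxorubicin-resistant KD225) cells treated 6 h with compound at 5 µM, alone or with 1 µM imatinib, against a DMSO control. Total protein extracts analysed by capillary Jess Simple Western. STAT5 antibody 10 µg/ml with 0.2 mg/ml lysate; pSTAT5 (Y694/699) antibody 20 µg/ml with 2 mg/ml lysate. GAPDH (0.4 µg/ml) as loading reference; HRP anti-rabbit secondary.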

K562 [9] = experiment: Cytotoxicity against imatinib-resistant human K562 cells assessed as cell death at 5 uM incubated for 72 hrs by propidium iodide staining based flow cytometry; conditions: k562, 72 h; in short: as §1
[10] = Cytotoxicity against human HS5 cells assessed as cell death at 5 uM incubated for 72 hrs in presence of imatinib by PI staining based flow cytometry; conditions: hs5, 72 h; in short: as §2
[11] = Modulation of STAT5 expression in imatinib-resistant human K562 cells assessed as STAT5 level at 5 uM measured after 6 hrs in presence of imatinib by Jess Simple Western immunoassay (reference value: 100%); type: functional
[12] = biological target: T2, Signal transducer and activator of transcription 5A (Homo sapiens) (UniProt P42229); experiment: Inhibition of STAT5 phosphorylation at Y694/699 residue in imatinib-resistant human K562 cells assessed as phosphorylated STAT5 level at 5 uM incubated for 6 hrs by Jess Simple Western immunoassay (reference value: 100%); type: cell-based; design: scale not given: the % may be the effect or the level left; in short: as §3
T2 sequence (whole entry): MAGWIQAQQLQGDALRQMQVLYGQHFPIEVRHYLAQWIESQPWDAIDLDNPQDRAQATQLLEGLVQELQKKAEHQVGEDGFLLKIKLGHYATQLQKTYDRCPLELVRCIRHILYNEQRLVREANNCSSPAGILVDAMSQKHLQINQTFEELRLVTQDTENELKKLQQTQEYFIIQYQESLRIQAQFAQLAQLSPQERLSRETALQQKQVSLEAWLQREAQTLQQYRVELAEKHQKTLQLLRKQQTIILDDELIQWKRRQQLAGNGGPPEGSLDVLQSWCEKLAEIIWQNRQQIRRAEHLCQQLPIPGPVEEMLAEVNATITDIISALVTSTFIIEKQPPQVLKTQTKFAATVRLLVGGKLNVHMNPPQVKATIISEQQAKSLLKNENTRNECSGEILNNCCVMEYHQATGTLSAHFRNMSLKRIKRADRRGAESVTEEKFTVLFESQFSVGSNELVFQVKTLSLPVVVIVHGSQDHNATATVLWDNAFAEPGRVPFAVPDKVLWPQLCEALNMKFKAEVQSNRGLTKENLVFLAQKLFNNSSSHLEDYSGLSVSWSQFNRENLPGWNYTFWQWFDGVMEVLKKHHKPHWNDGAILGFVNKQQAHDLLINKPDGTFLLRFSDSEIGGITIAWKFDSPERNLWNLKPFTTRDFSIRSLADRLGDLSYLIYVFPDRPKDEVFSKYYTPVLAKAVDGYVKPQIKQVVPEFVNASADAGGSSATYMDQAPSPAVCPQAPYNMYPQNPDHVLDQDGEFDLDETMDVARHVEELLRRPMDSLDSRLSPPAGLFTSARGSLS

[13] = biological target: T2, Signal transducer and activator of transcription 5A (Homo sapiens); experiment: Inhibition of STAT5 phosphorylation at Y694/699 residue in imatinib-resistant human K562 cells assessed as phosphorylated STAT5 level at 5 uM incubated for 6 hrs in presence of imatinib by Jess Simple Western immunoassay (reference value: 100%); type: cell-based; design: scale not given: the % may be the effect or the level left
COS-7 [14] = experiment: Cytotoxicity against African green monkey COS7 cells assessed as cell viability at 10 uM incubated for 72 hrs by MTT assay; conditions: chlorocebus aethiops, cos-7, 72 h

Compound | Activity (K562 [1]) | Activity (K562 [2]) | Emax at 10 µM [3] | Activity (K562 [4]) | Activity (K562 [5]) | Activity [6] | Activity (COS-7 [7]) | Activity [8] | Activity (K562 [9]) | Activity [10] | Activity [11] | Activity [12] | Activity [13] | Activity (COS-7 [14])
CCCc1nc2c(C)cc(-c3nc4ccccc4n3C)cc2n1Cc1ccc(-c2ccccc2C(=O)O)cc1 [TELMISARTAN] | 63% | 57% | 59.8% | 21% |  |  |  |  |  |  |  |  |  | 
CCCc1nc2c(C)cc(-c3nc4ccccc4n3C)cc2n1Cc1ccc(-c2ccccc2C(N)=O)cc1 | 89% | 76% |  | 41% |  |  |  |  |  |  |  |  |  | 
CCc1ccc(CCOc2ccc(CC3SC(=O)NC3=O)cc2)nc1 (configuration not stated) |  |  |  |  | inactive |  |  |  |  |  |  |  |  | 
CCCc1nc2c(Cl)cccc2n1Cc1ccc(-c2ccccc2C#N)cc1 | >85% | 50% | 68.4% |  |  | Non-Toxic | Non-Toxic | 107% | <= 20% | Non-Toxic | 109% | 81% | 12% | Non-Toxic
CCCc1nc2c(F)cccc2n1Cc1ccc(-c2ccccc2C#N)cc1 | >85% | 50% | 76% |  |  | Non-Toxic | Non-Toxic | 105% | <= 20% | Non-Toxic | 96% | 89% | 1% | Non-Toxic
